High-throughput results as filed in PubChem BioAssay.
ERAP1 inh – blocks human ERAP1 aminopeptidase activity; recombinant ERAP1, Leu-AMC fluorescence, 60 min; inhibition, % at 10.7 µM; actives 0.15% (n = 340,000); AID 652197;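 active = mean replicate inhibition of at least 30%, or all replicates individually reaching that 30% level; inactive = mean below 30% and not every replicate reaching it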;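 note: 0% = neutral control wells and 100% = L-leucinethiol positive control wells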
PGC1a acetyl inh – PGC1a acetylation modulation, inhibitor mode; U2OS PGC1a acetylation, AlphaScreen anti-acetyl-lysine; with virally co-expressed GCN5 acetyltransferase; inhibition, % at 15.6 µM; actives 0.17% (n = 350,000); AID 651687;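 active = every replicate shows inhibition of at least 40%; inconclusive = mean inhibition at least 40% but some replicate below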;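 note: 0% = neutral control wells and 100% = positive control wells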
Cneo AK release – Cryptococcus neoformans lysis via adenylate kinase release | AID 651654 | lysis activity, % at 15 µM | C. neoformans lysis, adenylate kinase release luminescence, 4 h; normalised: neutral wells 0, clomiphene wells 100 | actives 0.2% (n = 360,000);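 active = mean lysis activity across replicates of at least 80%, whatever share of replicates individually reach that level; inactive = mean lysis activity below 80%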
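Material: C. neoformans cells | Amount: Yeast cell density of 5 × 10^6 cells/mL | Medium: Fresh YPD growth medium | Dosing: Single dose | Times: Static 4 h at 37 °C with compound, 1 h detection | Detection: AK luminescence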
Ecoli rRNA inh – selective bacterial rRNA inhibition in E. coli; E. coli WT GFP vs humanized-ribosome RFP mutants, fluorescence, 24 h; stronger effect = lower value; DMSO median 0, no signal -100; GFP signal change (wild-type ribosome), % (concentration not given with the values); actives 1.6% (n = 350,000);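 active = significant combined selectivity score with lowered wild-type GFP, culture density cut under 30%, mutant RFP and density less affected; inactive = any of these conditions unmet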
FGF22 binding – shifts melting point of recombinant human FGF22. Q9HCT0. recombinant FGF22 thermal shift, SYPRO orange fluorescence; percent of sucrose octasulfate shift, DMSO zero. activity (Tm shift, normalised), % at 9.99 µM. actives 1.5% (n = 340,000);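 active = mean Tm shift, scaled 0 neutral to 100 positive control, at about 1.3% or above, every replicate too, limit read from the data; inconclusive = no clear call, values can overlap the other calls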
Target sequence (Q9HCT0 whole entry, looked up): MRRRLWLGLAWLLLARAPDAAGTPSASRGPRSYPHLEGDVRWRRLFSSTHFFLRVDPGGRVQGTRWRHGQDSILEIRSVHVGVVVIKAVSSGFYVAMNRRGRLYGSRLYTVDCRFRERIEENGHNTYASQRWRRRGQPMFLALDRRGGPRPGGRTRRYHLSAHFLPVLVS
HIV Env fusion – inhibitors of HIV Env-mediated cell fusion; inhibition, % at 12.3 µM; AID 651610; HeLa-JRFL Env/CEM21 cell fusion, luciferase; actives 1.1% (n = 360,000);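 active = mean replicate inhibition score of at least 50 and every replicate individually at or above 50; inconclusive = only one of the two criteria met; inactive = mean below 50 and not all replicates reaching 50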;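 note: 0% = plate neutral controls and 100% = maraviroc near 300 nM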
Numbers without * were called inactive; ? = inconclusive; . = not tested or not shown; [ ] = dose if it differs, or a comment. Rows were chosen to be rich in hits. Some 3.5% of all compounds tested hit in one or more screens of this group.

SMILES	ERAP1 inh	PGC1a acetyl inh	Cneo AK release	Ecoli rRNA inh	FGF22 binding	HIV Env fusion
O=C(NCC[C@H]1CC[C@@H](NC(=O)C2CCCCC2)[C@H](CO)O1)c1cnccn1	-3	1	-4	-4	0	-15[16.7 µM]
C[C@@H]1CN([C@H](C)CO)C(=O)c2cc(NC(=O)Nc3cccc4ccccc34)ccc2O[C@@H]1CN(C)C(=O)Nc1ccccc1	-13	-2	103*	1	0	.
Cc1ccc(/C=C2\SC(=S)N(CCCC(=O)NNC(=O)c3ccccc3O)C2=O)cc1	.	5	-1	18	0	96*
CS(=O)(=O)N1[C@@H]2c3ccc(C4=CCCCC4)c(=O)n3C[C@H]1[C@H](CO)[C@H]2C(=O)N1CCCCC1	0	.	-5	2	0	.
CCCN(CC(=O)Nc1ccc(Cl)cc1Cl)Cc1cc(=O)n2ccsc2n1	1	10	-3	-46*	0	10
O=C(NN1C(=O)C2C(C1=O)C1C=CC2C12CC2)c1ccncc1 (stereo not given)	.	2	-1	.	.	-19
CCOC(=O)c1ccc(S(=O)(=O)N2CCN(C(=O)c3nn(C)c(=O)c4ccccc34)CC2)cc1	0	.	.	5	43*	-50
COC(=O)C1=CN(Cc2ccc(OC)cc2)C=C(C(=O)OC)C1c1ccsc1	-30	-8	.	-22*	0	-18
Cc1ccc(S(=O)(=O)N(CC(=O)NCC2CCCO2)c2cccc([N+](=O)[O-])c2)cc1 (stereo not given)	5	-31	.	-1	0	19
Cc1nnc(SCc2ccc(Cl)c(Cl)c2)s1	-1	3	.	.	0	4
Cc1ccc(N/N=C(\C#N)C(N)=S)cc1C	5	.	.	-33*	44*	-12
Cc1cc(C)c2c(=O)[nH]n(C3CCCCCC3)c2n1	-2	88*	.	19	0	-3
C/C=C/c1ccc([C@H]2[C@H](CO)N3CCCCN(C(=O)Nc4ccc(OC)cc4)C[C@@H]23)cc1	1	2	-1	-11	0	.
O=[N+]([O-])c1ccc(C2CCCC/C2=N\OCc2cccc(F)c2)c([N+](=O)[O-])c1 (stereo not given)	.	.	1	.	.	85*
Cc1ccc(C(=O)Nc2sc3c(c2C(=O)O)CCCC3)o1	3	.	-1	-25*	0	16
CCC(C)(C)NC(=O)C(c1ccccc1F)N(Cc1ccco1)C(=O)c1csnn1 (stereo not given)	.	-13	-3	.	.	53*
Cc1ccc(NC(=O)c2sc(=S)n(-c3cc(C)ccc3F)c2N)cc1	-1	6	1	11	43*	-4
COc1ccc(COCC23N=C4SCc5ccccc5CN4[C@H](c4ccccc4O2)[C@H]3COC(=O)c2ccccc2)cc1	4	-20	2	.	1	69*[16.7 µM]
Cc1ccc(NC(=O)c2ccc(NCCCN3CCC(C)CC3)c([N+](=O)[O-])c2)cc1F	2	-2	.	-25*	0	-14
CC(=O)NCCNC(=O)C1Cc2c(-c3ccc(Cl)cc3)ccnc2O1 (stereo not given)	1	.	1	0	0	5
COCCN(C(=O)COC(=O)c1cnc(C)cn1)c1c(N)n(Cc2ccccc2)c(=O)[nH]c1=O	-5	7	-1	1	0	.
Cc1ccc(Cl)cc1NC(=S)N(C)N	.	5	3	16	0	-3
Cc1noc(C)c1NC(=O)Nc1ccc2c(c1)C(=O)N([C@@H](C)CO)C[C@H](C)[C@@H](CN(C)Cc1ccc(Cl)c(Cl)c1)O2	.	-4	.	1	.	9[16.7 µM]
CCS(=O)(=O)N1CCCCN2[C@H](CO)[C@@H](c3ccc(-c4ccccc4F)cc3)[C@@H]2C1	6	7	-6	5	.	.
O=C(NNC(=S)Nc1ccc(F)cc1)C1CC1c1ccc(Cl)cc1 (stereo not given)	-1	.	.	-52*	0	5
SMILES	ERAP1 inh	PGC1a acetyl inh	Cneo AK release	Ecoli rRNA inh	FGF22 binding	HIV Env fusion
Cc1ccc(NC(=O)C2CCCN2C(=O)c2cccs2)c(C)c1 (stereo not given)	56*	.	0	4	41	-3
CC(=O)C(Cc1ccccc1)(Cc1ccccc1)C(C)=O	1	-10	-2	3	1	2
O=C(c1ccc(Cl)c([N+](=O)[O-])c1)N1CCN(c2ccccn2)CC1	2	.	.	-14	0	6
CCC(C(=O)NCc1ccccc1)n1c(-c2ccc3c(c2)CCO3)nc2ccccc21 (stereo not given)	-2	.	.	-31	0	-43
O=C(C[C@@H]1C=C[C@H](NC(=O)Nc2cc(F)ccc2F)[C@@H](CO)O1)NCCCN1CCOCC1	3	1	17	1	0	2[16.7 µM]
COc1ccc(Cc2c(C(C)(C)C)nc3c(C)cc(Br)cn23)c(C)c1	8	17	1	5	44*	-3
CC1=CCC2C(=O)N(c3cccc(C(=O)NCc4ccccc4)c3)C(=O)C2C1 (stereo not given)	0	63*	-1	-3	0	30
C[C@@H]1CCCCO[C@@H](CN(C)C)[C@H](C)CN([C@@H](C)CO)C(=O)c2cc(NS(=O)(=O)c3ccc(F)cc3)ccc2O1	-1	-5	-8	1	0	29[16.7 µM]
CCCC#Cc1ccc2c(c1)O[C@@H](CN(C)C)[C@@H](C)CN([C@@H](C)CO)S2(=O)=O	4	-3	101*	3	-1	3[16.7 µM]
C/C(N)=C(/C#N)C(=O)COC(=O)CNS(=O)(=O)c1c(F)cccc1F	5	13	-2	12	43*	18
CCc1ccc(NC(=O)CSc2nnc(-c3ccco3)o2)cc1	0	.	6	3	0	8
COc1ccccc1C(=O)Oc1ccc(C(C)C)cc1	3	8	.	-10	0	.
CC(C)CNC(=S)N1CCC(c2nc(-c3ccc(F)cc3)no2)CC1	0	2	16	-26*	0	30
Cc1cccc(C)c1-n1nnnc1C(c1ccnc2ccccc12)N(Cc1ccccc1)Cc1ccccc1 (stereo not given)	3	.	.	3	0	90*
COc1ccc(CN(C)C[C@@H]2Oc3ccc(NC(=O)Nc4ccc(OC)cc4)cc3C(=O)N([C@H](C)CO)C[C@@H]2C)cc1	-1	.	-11	1	0	63*[16.7 µM]
CCOC(=O)c1ccc(NC(=O)c2cc3c(s2)CCC3)cc1	0	-5	.	7	45*	3
CO[C@H]1CN(C)C(=O)c2ccc(NC(=O)C3CC3)cc2OC[C@@H](C)N(C(=O)c2ccncc2)C[C@@H]1C	-2	-3	-6	4	0	-1[16.7 µM]
CN1C(=O)c2cc(NC(=O)c3cccs3)ccc2OC[C@H]2O[C@H](CC(=O)N3CCCCC3)CC[C@@H]21	0	1	-1	1	0	1[16.7 µM]
CCn1nccc1C(=O)Nc1ccccc1OC	-1	?	0	3	0	-16
CCOC(=O)C1CCN(C(=O)c2ccc3c(c2)C(=O)N(c2ccccc2C)C3=O)CC1	3	15	.	0	0	85*
S=C(NCCSCc1ccc(Cl)cc1Cl)Nc1ccccc1	.	21	74	.	.	-56
COc1ccc(NS(=O)(=O)c2ccc(Cl)c(NC(=O)c3ccccc3F)c2)cc1	1	-9	-1	-13*	1	20
Cc1nn(Cc2ccc([N+](=O)[O-])cc2)c(=O)n1N(C)c1ncc(C(F)(F)F)cc1Cl	.	-11	-1	.	.	63*
Cc1nnc(NC(=O)CCn2c(=O)oc3ccccc32)s1	0	0	7	2	0	2
CN1c2ccc(C#Cc3cccnc3)cc2[C@@H]2[C@@H](CCN2C(=O)C2CCC2)[C@@H]1CO	0	-13	.	-5	.	2[16.7 µM]
